From ChEMBL document CHEMBL2086251, “Arylazolyl(azinyl)thioacetanilides. Part 10: design, synthesis and biological evaluation of novel substituted imidazopyridinylthioacetanilides as potent HIV-1 inhibitors” (Bioorg Med Chem, 2012)
pEC50, pIC50: −log10 of the molar value.

Experiments:
[1] = tested on: Human immunodeficiency virus 1; assay: Antiviral activity against HIV-1 3B infected human MT4 cells assessed as inhibition in viral syncytium formation by MTT assay; format: functional, organism-based; conditions: Human immunodeficiency virus 1, 3B
Summary of the method: (§1)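 MT-4 cells (6 × 10⁵ cells/mL) infected with HIV-1 IIIB or HIV-2 ROD stock at 100–300 CCID50, with serial fivefold compound dilutions in triplicate wells. After 5 days, viability was read by MTT reduction at 540 and 690 nm, using the median OD of three wells. EC50 is the concentration giving 50% inhibition of virus-induced syncytium formation.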

[2] = tested on: Human immunodeficiency virus 2; assay: Antiviral activity against HIV-2 ROD infected human MT4 cells assessed as inhibition in viral syncytium formation by MTT assay; format: functional, organism-based; conditions: Human immunodeficiency virus 2, ISOLATE ROD; summary of the method: as §1
[3] = Cytotoxicity against mock-infected human MT4 cells by MTT assay; format: cell-based
Summary of the method: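 Mock-infected MT-4 cells (6 × 10⁵ cells/mL) were run in parallel with the infected wells, with serial fivefold compound dilutions in triplicate. After 5 days, viability was read by MTT at 540 and 690 nm, using the median OD of three wells. CC50 is the concentration that reduces OD540 of mock-infected controls by 50%.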

[4] = Selectivity index, ratio of CC50 for human MT4 cells to EC50 for HIV-1 3B; format: toxicity, cell-based; conditions: read-out: Ratio CC50/EC50
Summary of the method: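 SI is the ratio CC50/EC50, both taken from parallel 5-day MTT assays in MT-4 cells. CC50 comes from mock-infected cells and EC50 from HIV-1 IIIB-infected cells.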

[5] = tested on: Human immunodeficiency virus 1; assay: Antiviral activity against HIV-1 RES056 harboring RT K103N/Y181C mutant gene infected human MT4 cells assessed as inhibition in viral syncytium formation by MTT assay; format: functional, organism-based; conditions: Human immunodeficiency virus 1, RES056, MT4
Summary of the method: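 MT-4 cells infected with double-mutant RT (K103N/Y181C) HIV-1 RES056; compounds added as serial fivefold dilutions in triplicate wells with mock-infected parallels. Cells at 6 × 10⁵ cells/mL. Viability read by MTT after five days at 540 and 690 nm, median OD of three wells. EC50 is the concentration inhibiting virus-induced syncytium formation by 50%.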

[6] = biological target: Human immunodeficiency virus type 1 reverse transcriptase (Human immunodeficiency virus 1, UniProt Q72547); assay: Inhibition of recombinant HIV-1 RT assessed as inhibition of biotin-dUTP incorporation by colorimetric analysis
Summary of the method: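 Highly purified recombinant HIV-1 RT was used with a […] homopolymer template primer. Nucleotides were linked to a microtiter plate, and incorporated biotin-dUTP was detected colorimetrically. IC50 is the concentration inhibiting biotin-dUTP incorporation by 50%.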

Structure (SMILES) | pEC50 [1] | pEC50 [2] | CC50 [3] [µM] | selectivity ratio [4] | pEC50 [5] | pIC50 [6]
Cc1cc(C)c(-n2c(SCC(=O)Nc3ccc(C)cc3Br)nc3cccnc32)c(C)c1 | < 6.00 | < 6.00 | 0.99 | < 1 | – | –
Nc1ccn([C@H]2CC[C@@H](CO)O2)c(=O)n1 [ZALCITABINE] | – | 5.77 | > 95 | > 68 | – | –
CC(=O)c1ccc(NC(=O)CSc2nc3cnccc3n2-c2c(C)cc(C)cc2C)c(Br)c1 | 6.00 | < 4.21 | 61 | 61 | < 4.21 | –
Cc1cc(C)c(-n2c(SCC(=O)Nc3ncc(C)cc3Br)nc3cnccc32)c(C)c1 | < 4.21 | < 4.21 | 61 | < 1 | – | –
Cc1cc(C)c(-n2c(SCC(=O)Nc3ccccc3[N+](=O)[O-])nc3cccnc32)c(C)c1 | ≤ 5.17 | < 4.41 | 39 | ≤ 6 | < 4.41 | –
Cc1cc(C)c(-n2c(SCC(=O)Nc3ccc(C)cc3[N+](=O)[O-])nc3cnccc32)c(C)c1 | ≤ 5.92 | < 5.21 | 6.2 | ≤ 5 | < 5.21 | –
Cc1cc(C)c(-n2c(SCC(=O)Nc3ccccc3F)nc3cnccc32)c(C)c1 | < 4.74 | < 4.74 | 18 | < 1 | – | –
O=C(CSc1snnc1-c1ccc(Br)cc1Br)Nc1cccnc1Cl | 7.44 | – | – | > 6460 | – | –
CC(C)Nc1cccnc1N1CCN(C(=O)c2cc3cc(NS(C)(=O)=O)ccc3[nH]2)CC1 [DELAVIRDINE] | – | – | > 36 | > 1030 | < 4.44 | –
Cc1cc(C)c(-n2c(SCC(=O)Nc3ccccc3C)nc3cnccc32)c(C)c1 | < 4.66 | < 4.66 | 22 | < 1 | – | –
Cc1cc(C)c(-n2c(SCC(=O)Nc3ccc(S(N)(=O)=O)cc3Br)nc3cnccc32)c(C)c1 | 6.68 | < 5.01 | 9.7 | 46 | < 5.01 | 5.36
Cc1cc(C)c(-n2c(SCC(=O)Nc3ccccc3)nc3cccnc32)c(C)c1 | < 4.59 | < 4.59 | 26 | < 1 | – | –
Cc1cc(C)c(-n2c(SCC(=O)Nc3ccccc3Cl)nc3cnccc32)c(C)c1 | < 4.72 | < 4.72 | 19 | < 1 | – | –
Cc1cc(C)c(-n2c(SCC(=O)Nc3ccc(Cl)cc3Cl)nc3cnccc32)c(C)c1 | ≤ 5.96 | < 3.85 | 140 | ≤ 127 | < 3.85 | –
Cc1cc(C)c(-n2c(SCC(=O)Nc3ccc(S(N)(=O)=O)cc3Br)nc3cccnc32)c(C)c1 | 6.12 | < 4.66 | 22 | 30 | < 4.66 | –
CCOC(=O)c1ccc(NC(=O)CSc2nc3cnccc3n2-c2c(C)cc(C)cc2C)c(Br)c1 | 5.33 | < 4.66 | 22 | 5 | < 4.66 | –
Cc1cc(C)c(-n2c(SCC(=O)Nc3ncc(C)cc3Br)nc3cccnc32)c(C)c1 | < 3.99 | < 3.99 | 102 | < 1 | – | –
Cc1cc(C)c(-n2c(SCC(=O)Nc3cccnc3Cl)nc3cccnc32)c(C)c1 | < 5.22 | < 5.22 | 6 | < 1 | – | –
Cc1cc(C)c(-n2c(SCC(=O)Nc3ccccc3F)nc3cccnc32)c(C)c1 | < 5.43 | < 5.43 | 3.7 | < 1 | – | –

Structure (SMILES) | pEC50 [1] | pEC50 [2] | CC50 [3] [µM] | selectivity ratio [4] | pEC50 [5] | pIC50 [6]
Cc1cc(C)c(-n2c(SCC(=O)Nc3ccccc3C)nc3cccnc32)c(C)c1 | < 4.82 | < 4.82 | 15 | < 1 | – | –
Cc1cc(C)c(-n2c(SCC(=O)Nc3ccc([N+](=O)[O-])cc3Cl)nc3cnccc32)c(C)c1 | 5.85 | < 4.54 | 29 | 20 | < 4.54 | –
COC(=O)c1ccc(NC(=O)CSc2nc3cccnc3n2-c2c(C)cc(C)cc2C)c(Br)c1 | 5.05 | < 4.10 | 80 | 9 | < 4.10 | –
CC(=O)c1ccc(NC(=O)CSc2nc3cccnc3n2-c2c(C)cc(C)cc2C)c(Br)c1 | 5.44 | < 4.34 | 46 | 13 | < 4.34 | –
Cc1cc(C)c(-n2c(SCC(=O)Nc3cccnc3Cl)nc3cnccc32)c(C)c1 | 5.77 | < 4.66 | 22 | 12 | < 4.66 | –
COC(=O)c1ccc(NC(=O)CSc2nc3cnccc3n2-c2c(C)cc(C)cc2C)c(Br)c1 | ≤ 5.60 | < 4.57 | 27 | ≤ 11 | < 4.57 | –
Cc1cc(C)c(-n2c(SCC(=O)Nc3ccccc3)nc3cnccc32)c(C)c1 | < 4.77 | < 4.77 | 17 | < 1 | – | –
Cc1cc(C)c(-n2c(SCC(=O)Nc3ccccc3Cl)nc3cccnc32)c(C)c1 | < 5.41 | < 5.41 | 3.9 | < 1 | – | –
Cc1cc(C)c(-n2c(SCC(=O)Nc3ccc(Cl)cc3Cl)nc3cccnc32)c(C)c1 | < 5.52 | < 5.52 | 3.9 | < 1 | – | –
Cc1cc(C)c(-n2c(SCC(=O)Nc3ccc(C)cc3[N+](=O)[O-])nc3cccnc32)c(C)c1 | < 3.84 | < 3.84 | 144 | < 1 | – | –
O=C1Nc2ccc(Cl)cc2[C@@](C#CC2CC2)(C(F)(F)F)O1 [EFAVIRENZ] | – | – | > 6.3 | > 964 | – | –
Cc1cc(C)c(-n2c(SCC(=O)Nc3ccc(C)cc3Br)nc3cnccc32)c(C)c1 | < 5.23 | < 5.23 | 5.9 | < 1 | – | –
Cc1cc(C)c(-n2c(SCC(=O)Nc3ccccc3[N+](=O)[O-])nc3cnccc32)c(C)c1 | 5.24 | < 5.00 | 9.9 | 2 | < 5.00 | –
Cc1cc(C)c(-n2c(SCC(=O)Nc3ccccc3Br)nc3cnccc32)c(C)c1 | 5.28 | < 4.66 | 22 | 4 | < 4.66 | –
Cc1cc(C)c(-n2c(SCC(=O)Nc3ccccc3Br)nc3cccnc32)c(C)c1 | < 5.25 | < 5.25 | 5.6 | < 1 | – | –
Cc1cn([C@H]2C[C@H](N=[N+]=[N-])[C@@H](CO)O2)c(=O)[nH]c1=O [ZIDOVUDINE] | 5.22 | – | ≥ 50 | ≥ 8300 | 8.00 | –
CCOC(=O)c1ccc(NC(=O)CSc2nc3cccnc3n2-c2c(C)cc(C)cc2C)c(Br)c1 | 5.00 | < 3.93 | 117 | 12 | < 3.93 | –
Cc1cc(C)c(-n2c(SCC(=O)Nc3ccc([N+](=O)[O-])cc3Cl)nc3cccnc32)c(C)c1 | < 4.60 | < 4.60 | 25 | < 1 | – | –
Cc1ccnc2c1NC(=O)c1cccnc1N2C1CC1 [NEVIRAPINE] | – | – | > 15 | > 75 | < 4.82 | –
